Data as given in publication PMC5161575 (Nature, 2016).
Read-outs that look alike come from different tables or passages of the source.

Tests used:
[1] = target: KSR2 in purified KSR2-MEK1 complexes (Homo sapiens, UniProt Q6VAB6); test: ATP^biotin probe-labelling competition; format: binding
[2] = system: Phospho-AMPK in HCT116 cells; test: phospho-AMPK western blot; format: cell-based; settings: co-treatment with trametinib, 48 h
Summary of the method: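 HCT116 cells received test compound and/or a MEK inhibitor for 48 h. Lysates were western blotted for phospho-AMPK, phospho-ERK and total MEK, with primary antibodies overnight in 5% BSA TBS-T. Signal was detected by chemiluminescence on a CCD imager, and band intensities were quantified.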

[3] = system: KSR-stimulated MEK and ERK phosphorylation in 293H cells; test: KSR-driven MAPK signalling reconstitution; format: cell-based; settings: 5 μM, 2 h
[4] = system: BRAF(V600E)-induced MAPK activation in 293H cells; test: BRAF; format: cell-based; settings: 5 μM, 2 h
Summary of the method: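 They were then exposed for 2 h to DMSO or 5μM test compound, alongside a reference RAF inhibitor. Cells were collected and western blotted for phospho-MEK1/2 (Ser218/Ser222) and phospho-ERK1/2 (T202/Y204). Primary antibodies were applied overnight in 5% BSA TBS-T.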

[5] = system: ERK phosphorylation in HCT-116 cells; test: phospho-ERK western blot; format: cell-based; settings: APS-2-79 treatment
[6] = target: BRAF(F667E) + KSR2:MEK1 (Homo sapiens, UniProt Q6VAB6); test: bio-layer inferometry; format: binding; settings: compound 25 μM
[7] = target: MEK phosphorylation by BRAF or CRAF (Homo sapiens, UniProt Q6VAB6); test: RAF phosphorylation assay of KSR2-MEK1 or MEK1 in vitro; format: biochemical; settings: KSR2-MEK1; compound 1 μM
[8] = system: MEK phosphorylation by BRAF or CRAF; test: as above; format: biochemical; settings: KSR absent or KSR2(A690F) mutant; compound 1 μM
[9] = target: MEK1 (Oryctolagus cuniculus, UniProt P29678); test: ATP^biotin probe-labelling competition; format: binding, rabbit; settings: read-out: IC50 (ATP), MEK1; free ATP vs 2 μM ATP^biotin, KSR2-MEK1 complexes
Summary of the method: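 The probe transfers desthio-biotin onto active-site lysines of both KSR2 and MEK1. Biotin, total MEK and total KSR detected by western blot, giving probe-labelling versus ATP level for each partner.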

[10] = target: MEK1 (1-393) (rabbit, UniProt P29678 1-393); test: BLI
[11] = target: KSR2(KD):MEK1 complex (human | rabbit, UniProt Q6VAB6 634-950; P29678 1-393); test: BLI

With `COc1cc2ncnc(Nc3ccc(Oc4ccccc4)cc3)c2cc1OC.Cl` [APS-1-68-2, 6,7-Dimethoxy-N-(4-phenoxyphenyl)quinazolin-4-amine hydrochloride] the “KSR2-MEK1 probe competition (in words)” value [1] was “competitor of probe-labelling”.

In the case of `COc1ccc(Nc2ncnc3cc(OC)c(OC)cc23)cc1.Cl` [APS-1-70-1, 6,7-Dimethoxy-N-(4-methoxyphenyl)quinazolin-4-amine hydrochloride], the “KSR2-MEK1 probe competition (in words)” value [1] is reported as “greatly diminished competition”.

For `COc1cc2ncnc(Nc3ccc(O)cc3)c2cc1OC.Cl` [APS-1-82-1, 4-((6,7-Dimethoxyquinazolin-4-yl)amino)phenol hydrochloride], the “KSR2-MEK1 probe competition (in words)” value [1] was “greatly diminished competition”.

With `COc1cc2ncnc(Nc3ccc(OCc4ccccc4)cc3)c2cc1OC.O=C(O)C(F)(F)F` [APS-2-12, N-(4-(Benzyloxy)phenyl)-6,7-dimethoxyquinazolin-4-amine 2,2,2-trifluoroacetate] the “KSR2-MEK1 probe competition (in words)” value [1] was “diminished”.

`COc1cc2nccc(Nc3ccc(Oc4ccccc4)cc3)c2cc1OC.Cl` [APS-2-16, 6,7-Dimethoxy-N-(4-phenoxyphenyl)quinolin-4-amine hydrochloride] was tested, and the “KSR2-MEK1 probe competition (in words)” value [1] was “moderately tolerated”.

With `COc1cc2ncnc(Nc3ccc(Oc4ccccc4)cc3C)c2cc1OC.O=C(O)C(F)(F)F` [APS-2-79, 6,7-Dimethoxy-N-(2-methyl-4-phenoxyphenyl)quinazolin-4-amine 2,2,2-trifluoroacetate] the Phospho-AMPK [2] was “remains unchanged”, the “KSR-stimulated MEK and ERK phosphorylation” value ([3]; KSR(A690F) mutant) was “significantly diminished the activity” and the “KSR-stimulated MEK and ERK phosphorylation” value ([3]; wild-type KSR) was “suppressed”. For the same molecule, the “BRAF(V600E)-induced MAPK activation” value [4] was “does not affect”, the “enhancement in the IC90 of trametinib on ERK phosphorylation” value [5] was “twofold enhancement” and the “assembly of BRAF(F667E) and KSR2-MEK1 (in words)” value [6] was “did not associate”. The “KSR-stimulated MEK phosphorylation by RAF” value [7] was “markedly reduced” and the “MEK phosphorylation by RAF” value [8] was “inactive”.

In the case of `COc1cc2/c(=N/c3ccc(Oc4ccccc4)cc3)ncn(C)c2cc1OC` [APS-3-6, (Z)-N-(6,7-Dimethoxy-1-methylquinazolin-4(1H)-ylidene)-4-phenoxyaniline], the “KSR2-MEK1 probe competition (in words)” value [1] is reported as “greatly diminished”.

For `COc1cc2ncnc(Nc3ccc(Oc4ccccc4)c(C)c3C)c2cc1OC.Cl` [APS-3-77, N-(2,3-Dimethyl-4-phenoxyphenyl)-6,7-dimethoxyquinazolin-4-amine hydrochloride], the IC50 [1] was over 10 µM, the “KSR2-MEK1 probe competition (in words)” value [1] was “essentially inactive” and the “assembly of BRAF(F667E) and KSR2-MEK1 (in words)” value [6] was “did not impede”.

`Nc1ncnc2c1ncn2[C@@H]1O[C@H](COP(=O)(O)OP(=O)(O)OP(=O)(O)O)[C@@H](O)[C@H]1O` [ATP, reference compound] was tested, and the IC50 ([1]; read-out: IC50 (ATP), KSR2, free ATP vs 2 μM ATP^biotin, KSR2-MEK1 complexes) was 86 µM and the IC50 [9] was 133 µM.

B1: B-RAF (modified variant for high-yield expression in E. coli) (enzyme)
chain: RDSSDDWEIPDGQITVGQRIGSGSFGTVYKGKWHGDVAVKMLNVTAPTPQQLQAFKNEVGVLRKTRHVNILLFMGYSTKPQLAIVTQWCEGSSLYHHLHASETKFEMKKLIDIARQTARGMDYLHAKSIIHRDLKSNNIFLHEDNTVKIGDFGLATVKSRWSGSHQFEQLSGSILWMAPEVIRMQDSNPYSFQSDVYAFGIVLYELMTGQLPYSNINNRDQIIFMVGRGSLSPDLSKVRSNCPKRMKRLMAECLKKKRDERPSFPRILAEIEELARELSG
modifications: biotinylated with EZ-Link Sulfo-NHS-Biotin
With B1 the Kd [10] was 0.051 µM.

B2: B-RAF(F667E) (in the modified variant for E. coli expression) (enzyme)
chain: RDSSDDWEIPDGQITVGQRIGSGSFGTVYKGKWHGDVAVKMLNVTAPTPQQLQAFKNEVGVLRKTRHVNILLFMGYSTKPQLAIVTQWCEGSSLYHHLHASETKFEMKKLIDIARQTARGMDYLHAKSIIHRDLKSNNIFLHEDNTVKIGDFGLATVKSRWSGSHQFEQLSGSILWMAPEVIRMQDSNPYSFQSDVYAFGIVLYELMTGQLPYSNINNRDQIIEMVGRGSLSPDLSKVRSNCPKRMKRLMAECLKKKRDERPSFPRILAEIEELARELSG
modifications: biotinylated with EZ-Link Sulfo-NHS-Biotin
B2 gave a Kd [11] of 1.99 µM.
